System: Fibroblast
Assay: Multiplex assay against human fibroblast
Type: toxicity, cell-based
Method in brief: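 Cells were classed with CellPathfinder machine-learning gating, first as Hoechst high-intensity objects or normal cells, then (normal cells) as healthy, pyknosed or fragmented nuclei, and finally (pyknosed cells) as mitotic or apoptotic. Staining of live cells at seeding used Hoechst33342, BioTracker Green Microtubule Cytoskeleton Dye, MitoTracker Red and Annexin V Alexa Fluor 680, with imaging on a CQ1 microscope at 37°C and 5% CO2 after compound addition. Tubulin, mitochondrial-mass and membrane-permeability phenotypes are per cents of healthy-nucleus cells.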

[1] = 12 h, 1 µM, compound concentration 1 uM, replicate 1
[2] = 12 h, 1 µM, compound concentration 1 uM, replicate 2
[3] = 12 h, 10 µM, compound concentration 10 uM, replicate 1
[4] = 12 h, 10 µM, compound concentration 10 uM, replicate 2
[5] = 24 h, 1 µM, compound concentration 1 uM, replicate 1
[6] = 24 h, 1 µM, compound concentration 1 uM, replicate 2
[7] = 24 h, 10 µM, compound concentration 10 uM, replicate 1
[8] = 24 h, 10 µM, compound concentration 10 uM, replicate 2
[9] = 48 h, 1 µM, compound concentration 1 uM, replicate 1
[10] = 48 h, 1 µM, compound concentration 1 uM, replicate 2
[11] = 48 h, 10 µM, compound concentration 10 uM, replicate 1
[12] = 48 h, 10 µM, compound concentration 10 uM, replicate 2

SMILES: Cc1nn(C)c2nc(NNC(=O)Nc3cc(Cl)nc(Cl)c3)cc(C(C)C)c12
- Population Apoptotic (%) [1]: 62%
- Population Fragmented Nuclei (%) [1]: 15%
- Population Healthy Nuclei (%) [1]: 68%
- Population Hoechst High Intensity Objects (%) [1]: 3%
- Population Membrane Permeable-Phenotype (%) [1]: 0%
- Population Mitochondria Different-Phenotype (%) [1]: 4%
- Population Mitotic Cells (%) [1]: 37%
- Population Normal (%) [1]: 96%
- Population Pyknosed Nuclei (%) [1]: 15%
- Population Tubulin-Different-Phenotype (%) [1]: 27%
- Total Cell Count [1]: 178
- Population Apoptotic (%) [2]: 37%
- Population Fragmented Nuclei (%) [2]: 31%
- Population Healthy Nuclei (%) [2]: 53%
- Population Hoechst High Intensity Objects (%) [2]: 2%
- Population Mitochondria Different-Phenotype (%) [2]: 7%
- Population Mitotic Cells (%) [2]: 62%
- Population Normal (%) [2]: 97%
- Population Tubulin-Different-Phenotype (%) [2]: 46%
- Total Cell Count [2]: 179
- Population Apoptotic (%) [3]: 53%
- Population Fragmented Nuclei (%) [3]: 12%
- Population Healthy Nuclei (%) [3]: 63%
- Population Hoechst High Intensity Objects (%) [3]: 3%
- Population Membrane Permeable-Phenotype (%) [3]: 2%
- Population Mitochondria Different-Phenotype (%) [3]: 15%
- Population Mitotic Cells (%) [3]: 46%
- Population Normal (%) [3]: 96%
- Population Pyknosed Nuclei (%) [3]: 23%
- Population Tubulin-Different-Phenotype (%) [3]: 89%
- Total Cell Count [3]: 139
- Population Apoptotic (%) [4]: 21%
- Population Fragmented Nuclei (%) [4]: 33%
- Population Healthy Nuclei (%) [4]: 56%
- Population Hoechst High Intensity Objects (%) [4]: 7%
- Population Membrane Permeable-Phenotype (%) [4]: 5%
- Population Mitochondria Different-Phenotype (%) [4]: 6%
- Population Mitotic Cells (%) [4]: 78%
- Population Normal (%) [4]: 92%
- Population Pyknosed Nuclei (%) [4]: 10%
- Total Cell Count [4]: 140
- Population Apoptotic (%) [5]: 59%
- Population Fragmented Nuclei (%) [5]: 18%
- Population Healthy Nuclei (%) [5]: 68%
- Population Hoechst High Intensity Objects (%) [5]: 1%
- Population Membrane Permeable-Phenotype (%) [5]: 1%
- Population Mitochondria Different-Phenotype (%) [5]: 3%
- Population Mitotic Cells (%) [5]: 40%
- Population Normal (%) [5]: 98%
- Population Pyknosed Nuclei (%) [5]: 12%
- Population Tubulin-Different-Phenotype (%) [5]: 29%
- Total Cell Count [5]: 176
- Population Apoptotic (%) [6]: 62%
- Population Fragmented Nuclei (%) [6]: 21%
- Population Hoechst High Intensity Objects (%) [6]: 2%
- Population Membrane Permeable-Phenotype (%) [6]: 2%
- Population Mitochondria Different-Phenotype (%) [6]: 6%
- Population Mitotic Cells (%) [6]: 37%
- Population Normal (%) [6]: 97%
- Population Pyknosed Nuclei (%) [6]: 9%
- Population Tubulin-Different-Phenotype (%) [6]: 50%
- Total Cell Count [6]: 174
- Population Apoptotic (%) [7]: 52%
- Population Fragmented Nuclei (%) [7]: 12%
- Population Healthy Nuclei (%) [7]: 69%
- Population Hoechst High Intensity Objects (%) [7]: 4%
- Population Membrane Permeable-Phenotype (%) [7]: 1%
- Population Mitochondria Different-Phenotype (%) [7]: 22%
- Population Mitotic Cells (%) [7]: 47%
- Population Normal (%) [7]: 95%
- Population Pyknosed Nuclei (%) [7]: 18%
- Population Tubulin-Different-Phenotype (%) [7]: 95%
- Total Cell Count [7]: 130
- Population Apoptotic (%) [8]: 25%
- Population Fragmented Nuclei (%) [8]: 28%
- Population Healthy Nuclei (%) [8]: 61%
- Population Hoechst High Intensity Objects (%) [8]: 8%
- Population Membrane Permeable-Phenotype (%) [8]: 0%
- Population Mitochondria Different-Phenotype (%) [8]: 6%
- Population Mitotic Cells (%) [8]: 75%
- Population Normal (%) [8]: 91%
- Population Pyknosed Nuclei (%) [8]: 9%
- Population Tubulin-Different-Phenotype (%) [8]: 89%
- Total Cell Count [8]: 132
- Population Apoptotic (%) [9]: 71%
- Population Fragmented Nuclei (%) [9]: 18%
- Population Healthy Nuclei (%) [9]: 73%
- Population Hoechst High Intensity Objects (%) [9]: 1%
- Population Membrane Permeable-Phenotype (%) [9]: 1%
- Population Mitochondria Different-Phenotype (%) [9]: 2%
- Population Mitotic Cells (%) [9]: 28%
- Population Normal (%) [9]: 98%
- Population Pyknosed Nuclei (%) [9]: 7%
- Population Tubulin-Different-Phenotype (%) [9]: 30%
- Total Cell Count [9]: 188
- Population Apoptotic (%) [10]: 57%
- Population Fragmented Nuclei (%) [10]: 34%
- Population Healthy Nuclei (%) [10]: 62%
- Population Hoechst High Intensity Objects (%) [10]: 2%
- Population Membrane Permeable-Phenotype (%) [10]: 2%
- Population Mitotic Cells (%) [10]: 42%
- Population Normal (%) [10]: 97%
- Population Pyknosed Nuclei (%) [10]: 3%
- Population Tubulin-Different-Phenotype (%) [10]: 36%
- Total Cell Count [10]: 184
- Population Apoptotic (%) [11]: 93%
- Population Fragmented Nuclei (%) [11]: 16%
- Population Healthy Nuclei (%) [11]: 70%
- Population Hoechst High Intensity Objects (%) [11]: 8%
- Population Membrane Permeable-Phenotype (%) [11]: 2%
- Population Mitochondria Different-Phenotype (%) [11]: 31%
- Population Mitotic Cells (%) [11]: 6%
- Population Normal (%) [11]: 91%
- Population Pyknosed Nuclei (%) [11]: 13%
- Population Tubulin-Different-Phenotype (%) [11]: 96%
- Total Cell Count [11]: 129
- Population Apoptotic (%) [12]: 62%
- Population Fragmented Nuclei (%) [12]: 38%
- Population Healthy Nuclei (%) [12]: 56%
- Population Hoechst High Intensity Objects (%) [12]: 3%
- Population Mitochondria Different-Phenotype (%) [12]: 5%
- Population Mitotic Cells (%) [12]: 37%
- Population Normal (%) [12]: 96%
- Population Pyknosed Nuclei (%) [12]: 5%
- Population Tubulin-Different-Phenotype (%) [12]: 85%
- Total Cell Count [12]: 155
